The source made the active and inactive calls. No cut-off for these calls is given here.
Experiments:
MEL-JUSO [1] = experiment: Antiproliferative activity against human MelJuSo cells assessed as cell viability at 50 uM measured after 24 hrs by celltiter-blue assay relative to control; type: functional; settings: read-out: Activity
Summary of the method: (§1)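 Human melanoma cells seeded at 8.5 × 10^4 cells/well in 96-well plates and treated 24 h with test compound (up to 50 μM) against a DMSO control; viability read as in the group's earlier method. Three to five independent experiments (n = 9−15); mean ± SEM, ANOVA with Bonferroni post hoc test vs DMSO.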

A2058 [2] = experiment: Antiproliferative activity against human A2058 cells assessed as cell viability at 50 uM measured after 24 hrs by celltiter-blue assay relative to control; type: functional; settings: A2058, 24 h, read-out: Activity; summary of the method: as §1
Estrogen receptor beta = Estrogen receptor beta (Homo sapiens, UniProt Q92731)
Chain of Estrogen receptor beta (Q92731 whole entry): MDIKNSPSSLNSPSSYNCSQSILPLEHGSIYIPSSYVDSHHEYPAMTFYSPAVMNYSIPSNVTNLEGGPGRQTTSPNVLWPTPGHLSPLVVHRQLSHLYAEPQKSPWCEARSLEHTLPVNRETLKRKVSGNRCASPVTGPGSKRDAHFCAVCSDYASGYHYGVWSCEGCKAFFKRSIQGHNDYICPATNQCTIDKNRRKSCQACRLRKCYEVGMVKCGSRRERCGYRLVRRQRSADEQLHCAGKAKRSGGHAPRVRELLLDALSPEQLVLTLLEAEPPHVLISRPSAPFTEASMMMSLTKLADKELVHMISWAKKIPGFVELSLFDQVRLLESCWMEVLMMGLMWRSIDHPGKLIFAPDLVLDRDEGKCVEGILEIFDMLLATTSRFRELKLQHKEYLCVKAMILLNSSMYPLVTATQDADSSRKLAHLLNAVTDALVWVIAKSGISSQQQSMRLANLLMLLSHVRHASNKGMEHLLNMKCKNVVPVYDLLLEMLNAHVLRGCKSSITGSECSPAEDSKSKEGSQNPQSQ

Estrogen receptor = target: T1, Estrogen receptor (Homo sapiens, UniProt P03372)
T1 sequence (P03372 whole entry): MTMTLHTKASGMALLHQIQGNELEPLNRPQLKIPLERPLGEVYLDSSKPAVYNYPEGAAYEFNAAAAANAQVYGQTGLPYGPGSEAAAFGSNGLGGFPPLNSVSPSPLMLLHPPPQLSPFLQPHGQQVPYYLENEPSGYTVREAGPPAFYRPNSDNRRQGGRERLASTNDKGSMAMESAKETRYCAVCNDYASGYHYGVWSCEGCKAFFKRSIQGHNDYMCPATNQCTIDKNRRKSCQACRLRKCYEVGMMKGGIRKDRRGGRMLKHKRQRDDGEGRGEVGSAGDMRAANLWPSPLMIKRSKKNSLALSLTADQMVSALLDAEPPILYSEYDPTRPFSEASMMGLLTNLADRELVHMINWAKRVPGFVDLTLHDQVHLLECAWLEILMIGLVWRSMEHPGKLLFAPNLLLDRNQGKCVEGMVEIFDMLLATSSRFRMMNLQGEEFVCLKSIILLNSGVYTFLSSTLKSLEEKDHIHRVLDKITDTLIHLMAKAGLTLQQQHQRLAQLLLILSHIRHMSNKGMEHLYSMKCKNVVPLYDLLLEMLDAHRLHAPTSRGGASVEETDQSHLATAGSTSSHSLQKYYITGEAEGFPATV

[3] = Drug metabolism in pH 7.5 PBS assessed as S-nitroso-thiol level at 50 uM measured after 90 mins in presence of L-cysteine by 2,3-diaminonaphthalene-based fluorescence assay
Summary of the method: (§2)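 Compound incubated 90 min at 37 °C in PBS pH 7.5 alone, with human plasma, with 50 μM K3[Fe(CN)6], or with 5 mM L-cysteine. Nitrite reacted with 2,3-diaminonaphthalene under acid to give fluorescent naphthotriazole; HgCl2 added to release S-nitrosothiol-bound NO. Release given as % of 1 mol NO/mol compound; 3−4 experiments in duplicate (n = 6−8), mean ± SEM.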

[4] = Drug metabolism in pH 7.5 PBS assessed as nitric oxide release at 50 uM measured after 90 mins in presence of […] by 2,3-diaminonaphthalene-based fluorescence assay
[5] = Drug metabolism in pH 7.5 PBS assessed as nitric oxide release at 50 uM measured after 90 mins in presence of K3[Fe(CN)6] by 2,3-diaminonaphthalene-based fluorescence assay; summary of the method: as §2
[6] = Drug metabolism in pH 7.5 PBS assessed as free nitrite level at 50 uM measured after 90 mins in presence of L-cysteine by 2,3-diaminonaphthalene-based fluorescence assay; summary of the method: as §2
[7] = Drug metabolism in pH 7.5 PBS assessed as nitric oxide release at 50 uM measured after 90 mins in presence of L-cysteine by 2,3-diaminonaphthalene-based fluorescence assay; summary of the method: as §2
[8] = Effect on ER/PI3K pathway in HUVEC assessed as upregulation of COX2 expression up to 20 uM measured after 24 hrs by Western blot analysis; type: ADME, cell-based; settings: human
Summary of the method: (§3)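 HUVEC treated 24 h with test compounds at various concentrations, with tamoxifen or 17β-estradiol as references, vs DMSO; COX-2 protein detected by Western blotting. Four independent experiments.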

MDA-MB-231 [9] = experiment: Antiproliferative activity against human MDA-MB-231 cells assessed as cell viability at 50 uM measured after 24 hrs by celltiter-blue assay relative to control; type: functional; settings: MDA-MB-231, 24 h, read-out: Activity
Summary of the method: (§4)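 Breast adenocarcinoma lines: MCF-7 grown in Leibovitz's L-15 with 10% FCS and 1% pen/strep without CO2; MDA-MB-231 grown in DMEM with 10% FCS and 1% pen/strep at 5% CO2; both at 37 °C. Viability measured after 24 h treatment at 50 μM vs DMSO. Three independent experiments (n = 9); mean ± SEM, ANOVA/Bonferroni.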

[10] = Drug metabolism in human whole blood assessed as nitric oxide release measured after 6 hrs by HPLC analysis; type: ADME, tissue-based
Summary of the method: (§5)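 Compound incubated 0 to 6 h in human whole blood at 37 °C; proteins precipitated 1:2 (v/v); supernatant analysed by reversed-phase C18 HPLC at 254 nm, water/MeCN gradient with 0.1% TFA, 3.0 mL/min at 50 °C.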

[11] = Retention time of the compound in human whole blood by HPLC analysis; type: ADME, tissue-based; summary of the method: as §5
MCF7 [12] = experiment: Antiproliferative activity against human MCF7 cells assessed as cell viability at 50 uM measured after 24 hrs by celltiter-blue assay relative to control; type: functional; settings: MCF7, 24 h, read-out: Activity; summary of the method: as §4
MEL-JUSO [13] = experiment: Antiproliferative activity against human MelJuSo cells assessed as reduction in number of proliferating cells at 50 uM measured after 48 hrs by cell counting analysis; type: functional, cell-based
Summary of the method: (§6)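 A2058 cells plated at 0.5 × 10^6 (24 h) or 0.35 × 10^6 (48 h) per well, Mel-Juso at 0.6 × 10^6 or 0.45 × 10^6. After 24 h cells were treated with 0−50 μM, DMSO as control, then counted electronically after 24 or 48 h. Three independent experiments; mean ± SEM, ANOVA/Bonferroni vs DMSO.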

[14] = Drug metabolism in human whole blood assessed as 5d formation measured after 6 hrs by HPLC analysis; type: ADME, tissue-based; summary of the method: as §5
A2058 [15] = experiment: Antiproliferative activity against human A2058 cells assessed as reduction in number of proliferating cells at 50 uM measured after 48 hrs by cell counting analysis; type: functional, cell-based; summary of the method: as §6
[16] = (§7) Cytotoxicity against HUVEC assessed as cell viability at 50 uM measured after 24 hrs by celltiter-blue assay; type: cell-based; settings: human, HUVEC cells; read-out: Activity
Summary of the method: (§8)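 HUVEC grown in endothelial cell growth medium at 37 °C, seeded at 7 × 10^4 cells/well in 96-well plates, treated 24 h with test compound up to 50 μM, DMSO as control; viability read as in the group's earlier method.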

MEL-JUSO [17] = experiment: Antiproliferative activity against human MelJuSo cells assessed as reduction in cell viability measured after 24 hrs by celltiter-blue assay; type: functional, cell-based; summary of the method: as §1
HUVEC [18] = experiment: Cytotoxicity against HUVEC assessed as reduction in cell viability measured after 24 hrs by celltiter-blue assay; type: cell-based; settings: Homo sapiens; summary of the method: as §8
MCF7 [19] = experiment: Antiproliferative activity against human MCF7 cells assessed as reduction in number of proliferating cells measured after 48 hrs by cell counting analysis; type: functional, cell-based
Summary of the method: (§9)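 MCF-7 (L-15 with 10% FCS, no CO2) and MDA-MB-231 (DMEM with 10% FCS, 5% CO2) treated 48 h with test compound over a concentration range, DMSO as control; proliferating cells counted. Four independent experiments (n = 8); mean ± SEM, ANOVA with Bonferroni post hoc test vs DMSO.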

A2058 [20] = experiment: Antiproliferative activity against human A2058 cells assessed as reduction in number of proliferating cells at 25 uM measured after 48 hrs by cell counting analysis; type: functional, cell-based; summary of the method: as §6
[21] = Stability of the compound in human whole blood measured after 6 hrs by HPLC analysis; type: ADME, tissue-based; summary of the method: as §5
MEL-JUSO [22] = experiment: Antiproliferative activity against human MelJuSo cells assessed as reduction in number of proliferating cells at 25 uM measured after 48 hrs by cell counting analysis; type: functional, cell-based; summary of the method: as §6
A2058 [23] = experiment: Antiproliferative activity against human A2058 cells assessed as reduction in cell viability measured after 24 hrs by celltiter-blue assay; type: functional, cell-based; settings: A2058, 24 h; summary of the method: as §1
HUVEC [24] = experiment: as §7; type: cell-based; settings: human, huvec, 24 h, 50 µM; BLD = below limit of detection; summary of the method: as §8
MDA-MB-231 [25] = experiment: Antiproliferative activity against human MDA-MB-231 cells assessed as reduction in number of proliferating cells measured after 48 hrs by cell counting analysis; type: functional, cell-based; summary of the method: as §9
[26] = Effect on ER/PI3K pathway in HUVEC assessed as upregulation of COX2 expression measured after 24 hrs by Western blot analysis; type: ADME, cell-based; settings: human; summary of the method: as §3
[27] = Effect on ER/PI3K pathway in HUVEC assessed as change COX2 expression up to 1 uM measured after 24 hrs by Western blot analysis; type: ADME, cell-based; settings: human; summary of the method: as §3

SMILES | IC50 (Estrogen receptor beta) [µM] | IC50 (Estrogen receptor) [µM] | viability at 50 µM (MEL-JUSO [1]) [%] | viability at 50 µM (A2058 [2]) [%] | Drug metabolism [3] [%] | Drug metabolism [5] [%] | Drug metabolism [6] [%] | Drug metabolism [7] [%] | also measured
CCCCC(=C(c1ccc(F)cc1)c1ccc(F)cc1)c1ccc(S(C)(=O)=O)cc1 |  |  | 75.4 | 117 |  |  |  |  | 
O=S(=O)(NO)c1ccccc1 |  |  |  |  | 3.3 | 48.3 | 0.3 | 3.6 | Drug metabolism [4]: 33.5%
CS(=O)(=O)c1ccc(C(CCCCO[N+](=O)[O-])=C(c2ccc(F)cc2)c2ccc(F)cc2)cc1 | 0.2 | > 5 | 101 | 106 | 3.4 | 2.5 | 0.4 | 3.8 | Activity [8]: Not Active; viability at 50 µM (MDA-MB-231 [9]): 91.3%; Drug metabolism [10]: Metabolite_Detected; Retention_time [11]: 16.4 min; viability at 50 µM (MCF7 [12]): 82.8%; Activity (MEL-JUSO [13]): inactive; Drug metabolism [14]: Metabolite_Detected; Activity (A2058 [15]): inactive; viability at 24 h, 50 µM [16]: 91.1%
CS(=O)(=O)c1ccc(C(CCCO[N+](=O)[O-])=C(c2ccccc2)c2ccccc2)cc1 | 2.7 | > 5 | 96.5 | 117 | 1.3 | 1.5 | 0.7 | 2 | 
CC(=O)Oc1ccccc1C(=O)Oc1ccc(CO[N+](=O)[O-])cc1 |  |  |  |  | 3.6 | 0.2 | 0.8 | 4.4 | 
CS(=O)(=O)c1ccc(C(CCCCO)=C(c2ccc(F)cc2)c2ccc(F)cc2)cc1 | 0.18 | > 5 | 20.5 | 17 |  |  |  |  | EC50 (MEL-JUSO [17]): 34.9 µM; EC50 (HUVEC [18]): 19.6 µM; viability at 50 µM (MDA-MB-231 [9]): 86.4%; Activity (MCF7 [19]): Dose-dependent effect; Activity (A2058 [20]): Active; Retention_time [11]: 14.5 min; Stability [21]: Stable; viability at 50 µM (MCF7 [12]): 72.2%; Activity (MEL-JUSO [22]): Active; EC50 (A2058 [23]): 39.9 µM; Activity (HUVEC [24]): Bld; Activity (MDA-MB-231 [25]): Dose-dependent effect; Activity [26]: Dose-dependent effect
CC/C(=C(\c1ccccc1)c1ccc(OCCN(C)C)cc1)c1ccccc1 [TAMOXIFEN] |  |  | 1 | 1.8 |  |  |  |  | EC50 (MEL-JUSO [17]): 14.6 µM; Activity [27]: Active; EC50 (A2058 [23]): 12.5 µM

Now from value to molecule, other results behind:

IC50 (Estrogen receptor beta) [µM] | IC50 (Estrogen receptor) [µM] | SMILES | viability at 50 µM (MEL-JUSO [1]) [%] | viability at 50 µM (A2058 [2]) [%] | Drug metabolism [3] [%] | Drug metabolism [5] [%] | Drug metabolism [6] [%] | Drug metabolism [7] [%] | also measured
1.5 | > 5 | CS(=O)(=O)c1ccc(C(CCCO)=C(c2ccccc2)c2ccccc2)cc1 | 52.7 | 63 |  |  |  |  | 
1.4 | > 5 | CS(=O)(=O)c1ccc(C(CCCCO)=C(c2ccccc2)c2ccccc2)cc1 | 68.6 | 106 |  |  |  |  | 
1.3 | > 5 | CS(=O)(=O)c1ccc(C(CCCCO[N+](=O)[O-])=C(c2ccccc2)c2ccccc2)cc1 | 87.1 | 120 | 0.4 | 1.1 | 0.9 | 0.5 | Drug metabolism [4]: 0.1%
> 5 | > 5 | CS(=O)(=O)c1ccc(C(CCCO[N+](=O)[O-])=C(c2ccc(F)cc2)c2ccc(F)cc2)cc1 | 91.5 | 107 | 1.9 | 0.1 | 0.1 | 2 | Drug metabolism [4]: 2.2%
3 | > 5 | CS(=O)(=O)c1ccc(C(CCCO)=C(c2ccc(F)cc2)c2ccc(F)cc2)cc1 | 31.4 | 47.6 |  |  |  |  | EC50 (MEL-JUSO [17]): 36.3 µM; EC50 (A2058 [23]): 27.5 µM
